# How the values were obtained:
# [1] = biological target: T1, Phosphotyrosine-protein phosphatase PTPB (Mycobacterium tuberculosis) (UniProt P96830); assay: Inhibition of Mycobacterium tuberculosis PTP-B using p-nitrophenyl phosphate as substrate at 25 uM measured for 10 mins by spectrofluorimetry
# T1 sequence (whole entry): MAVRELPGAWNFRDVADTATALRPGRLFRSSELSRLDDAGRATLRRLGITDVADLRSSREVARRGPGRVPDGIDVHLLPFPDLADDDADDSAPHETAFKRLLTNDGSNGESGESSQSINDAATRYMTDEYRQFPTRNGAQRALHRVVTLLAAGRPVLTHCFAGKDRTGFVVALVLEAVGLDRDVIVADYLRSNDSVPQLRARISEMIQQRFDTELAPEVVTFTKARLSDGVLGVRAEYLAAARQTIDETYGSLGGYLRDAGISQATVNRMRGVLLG
# Procedure, shortened: (§1)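 Single-point screen at 25 μM final compound, added from 1.0 × 10−3 M DMSO stock, with recombinant Mtb PtpA or PtpB (0.4 μg/μL final) in 20 mM imidazole pH 7.0 with 40 mM pNPP. Reaction started by adding enzyme. p-Nitrophenol release read at 410 nm every min for 10 min at 37 °C. Residual activity was taken from the absorbance difference between 6 and 2 min; two experiments, each in triplicate.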
# [2] = Solubility of the compound; assay type: physicochemical
# [3] = biological target: T2, Low molecular weight protein-tyrosine phosphatase A (Mycobacterium tuberculosis) (UniProt P9WIA1); assay: Inhibition of Mycobacterium tuberculosis PTP-A using p-nitrophenyl phosphate as substrate at 25 uM measured for 10 mins by spectrofluorimetry; procedure, shortened: as §1
# T2 sequence (whole entry): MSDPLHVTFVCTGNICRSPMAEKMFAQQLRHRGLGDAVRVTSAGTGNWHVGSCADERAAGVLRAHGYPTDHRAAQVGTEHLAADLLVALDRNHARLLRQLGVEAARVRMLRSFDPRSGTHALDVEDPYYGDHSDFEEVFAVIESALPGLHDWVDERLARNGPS
structure (smiles),measurement,setting,value
O=C(/C=C/c1ccccc1)c1ccc2c(c1)OCO2,inhibition,[1],0%
same,solubility,[2],soluble
same,inhibition,[3],0%
CCCCOc1ccc(/C=C/C(=O)c2ccc3c(c2)OCO3)cc1,inhibition,[1],0%
same,solubility,[2],soluble
same,inhibition,[3],11%
O=C(/C=C/c1cccs1)c1ccc2ccccc2c1,inhibition,[1],0%
same,solubility,[2],soluble
same,inhibition,[3],15%
O=C(/C=C/c1ccc2ccccc2c1)c1ccc2c(c1)OCO2,inhibition,[1],15%
same,solubility,[2],soluble
same,inhibition,[3],12%
O=C(/C=C/c1c(Cl)cccc1Cl)c1ccc2ccccc2c1,inhibition,[1],0%
same,solubility,[2],soluble
same,inhibition,[3],16%
COc1cc(OC)c(OC)cc1/C=C/C(=O)c1ccc2ccccc2c1,inhibition,[1],0%
same,solubility,[2],soluble
same,inhibition,[3],7%
COc1ccc(OC)c(/C=C/C(=O)c2ccc3c(c2)OCO3)c1,inhibition,[1],0%
same,solubility,[2],soluble
same,inhibition,[3],10%
COc1cc(/C=C/C(=O)c2ccc3c(c2)OCO3)ccc1O,inhibition,[1],0%
same,solubility,[2],soluble
same,inhibition,[3],0%
O=C(/C=C/c1ccccc1Cl)c1ccc2c(c1)OCO2,inhibition,[1],0%
same,solubility,[2],soluble
same,inhibition,[3],5%
O=C(/C=C/c1ccc(-c2ccccc2[N+](=O)[O-])o1)c1ccc2c(c1)OCO2,inhibition,[1],10%
same,solubility,[2],soluble
same,inhibition,[3],19%
O=C(/C=C/c1ccc(Cl)c(C(F)(F)F)c1)c1ccc2c(c1)OCO2,inhibition,[1],0%
same,solubility,[2],soluble
same,inhibition,[3],0%
COc1cccc(C(=O)/C=C/c2ccc3ccccc3c2)c1,inhibition,[1],0%
same,solubility,[2],soluble
same,inhibition,[3],0%
Cc1ccc(/C=C/C(=O)c2ccc3c(c2)OCO3)cc1,inhibition,[1],0%
same,solubility,[2],soluble
same,inhibition,[3],14%
O=C(/C=C/c1cccc(Cl)c1)c1ccc2c(c1)OCO2,inhibition,[1],0%
same,solubility,[2],soluble
same,inhibition,[3],23%
O=C(/C=C/c1ccccc1)c1ccc2ccccc2c1,inhibition,[1],16%
same,solubility,[2],soluble
same,inhibition,[3],4%
CCCCOc1ccc(/C=C/C(=O)c2ccc3ccccc3c2)cc1,inhibition,[1],17%
same,solubility,[2],soluble
same,inhibition,[3],8%
COc1ccc(/C=C/C(=O)c2ccc3c(c2)OCO3)cc1OC,inhibition,[1],0%
same,solubility,[2],soluble
same,inhibition,[3],19%
O=C(/C=C/c1ccccc1Cl)c1ccc2ccccc2c1,inhibition,[1],13%
same,solubility,[2],soluble
same,inhibition,[3],0%
O=C(/C=C/c1cccc(Br)c1)c1ccc2ccccc2c1,inhibition,[1],20%
same,solubility,[2],soluble
same,inhibition,[3],0%
COc1cccc(/C=C/C(=O)c2ccc3c(c2)OCO3)c1,inhibition,[1],0%
same,solubility,[2],soluble
same,inhibition,[3],10%
COc1ccc(OC)c(/C=C/C(=O)c2ccc3ccccc3c2)c1,inhibition,[1],0%
same,solubility,[2],soluble
same,inhibition,[3],22%
COc1ccc(/C=C/C(=O)c2ccc3ccccc3c2)c(OC)c1OC,inhibition,[1],0%
same,solubility,[2],soluble
same,inhibition,[3],0%
O=C(/C=C/c1cccc(Br)c1)c1ccc2c(c1)OCO2,inhibition,[1],0%
same,solubility,[2],soluble
same,inhibition,[3],5%
O=C(/C=C/c1cccc([N+](=O)[O-])c1)c1ccc2c(c1)OCO2,inhibition,[1],22%
same,solubility,[2],soluble
same,inhibition,[3],23%
O=C(/C=C/c1ccc(Cl)c(Cl)c1)c1ccc2ccccc2c1,inhibition,[1],28%
same,solubility,[2],soluble
same,inhibition,[3],11%
O=C(/C=C/c1cccc([N+](=O)[O-])c1)c1ccc2ccccc2c1,inhibition,[1],7%
same,solubility,[2],soluble
same,inhibition,[3],12%
O=C(/C=C/c1cc(Cl)cc(Cl)c1)c1ccc2ccccc2c1,inhibition,[1],29%
same,solubility,[2],soluble
same,inhibition,[3],19%
O=C(/C=C/c1ccc2c(c1)OCO2)c1ccc2c(c1)OCO2,inhibition,[1],0%
same,solubility,[2],soluble
same,inhibition,[3],6%
O=C(/C=C/c1cc2ccccc2nc1Cl)c1ccc2c(c1)OCO2,inhibition,[1],0%
same,solubility,[2],soluble
same,inhibition,[3],19%
COc1cc(OC)c(OC)cc1/C=C/C(=O)c1ccc2c(c1)OCO2,inhibition,[1],19%
same,solubility,[2],soluble
same,inhibition,[3],19%
O=C(/C=C/c1ccc(C(F)(F)F)cc1)c1ccc2c(c1)OCO2,inhibition,[1],0%
same,solubility,[2],soluble
same,inhibition,[3],7%
COc1cc(/C=C/C(=O)c2ccc3ccccc3c2)ccc1OCc1ccccc1,inhibition,[1],0%
same,solubility,[2],soluble
same,inhibition,[3],5%
O=C(/C=C/c1ccccc1F)c1ccc2ccccc2c1,inhibition,[1],0%
same,solubility,[2],soluble
same,inhibition,[3],23%
O=C(/C=C/c1ccc(F)cc1)c1ccc2c(c1)OCO2,inhibition,[1],0%
same,solubility,[2],soluble
same,inhibition,[3],0%
COc1ccc(OC)c(C(=O)/C=C/c2ccc(OCc3ccccc3)c(OC)c2)c1,inhibition,[1],16%
same,solubility,[2],soluble
same,inhibition,[3],12%
COc1cc(OC)c(C(=O)/C=C/c2ccc3c(c2)OCO3)cc1OC,inhibition,[1],29%
same,solubility,[2],soluble
same,inhibition,[3],8%
O=C(/C=C/c1cc(Cl)cc(Cl)c1)c1ccc2c(c1)OCO2,inhibition,[1],0%
same,solubility,[2],soluble
same,inhibition,[3],14%
O=C(/C=C/c1cccs1)c1ccc2c(c1)OCO2,inhibition,[1],0%
same,solubility,[2],soluble
same,inhibition,[3],7%
COc1cc(/C=C/C(=O)c2ccc3c(c2)OCO3)ccc1OCc1ccccc1,inhibition,[1],0%
same,solubility,[2],soluble
same,inhibition,[3],12%
O=C(/C=C/c1ccccc1F)c1ccc2c(c1)OCO2,inhibition,[1],0%
same,solubility,[2],soluble
same,inhibition,[3],9%
N#Cc1ccc(/C=C/C(=O)c2ccc3c(c2)OCO3)cc1,inhibition,[1],0%
same,solubility,[2],soluble
same,inhibition,[3],4%
O=C(/C=C/c1ccc(Br)cc1)c1ccc2ccccc2c1,inhibition,[1],24%
same,solubility,[2],soluble
same,inhibition,[3],8%
O=C1COc2ccc(C(=O)/C=C/c3ccc4ccccc4c3)cc2N1,inhibition,[1],24%
same,solubility,[2],soluble
same,inhibition,[3],0%
O=C(/C=C/c1ccc(-c2ccccc2[N+](=O)[O-])o1)c1ccc2ccccc2c1,inhibition,[1],7%
same,solubility,[2],soluble
same,inhibition,[3],9%
COc1cc(OC)c(C(=O)/C=C/c2ccc3ccccc3c2)cc1OC,inhibition,[1],14%
same,solubility,[2],soluble
same,inhibition,[3],22%
O=C(/C=C/c1cccc(C(F)(F)F)c1)c1ccc2ccccc2c1,inhibition,[1],0%
same,solubility,[2],soluble
same,inhibition,[3],24%
COc1ccc2nc(Cl)c(/C=C/C(=O)c3ccc4ccccc4c3)cc2c1,inhibition,[1],17%
same,solubility,[2],soluble
same,inhibition,[3],22%
N#Cc1ccc(/C=C/C(=O)c2ccc3ccccc3c2)cc1,inhibition,[1],20%
same,solubility,[2],soluble
same,inhibition,[3],21%
COc1ccc(/C=C/C(=O)c2ccc3c(c2)OCO3)cc1,inhibition,[1],11%
same,solubility,[2],soluble
same,inhibition,[3],17%
CN(C)c1ccc(/C=C/C(=O)c2ccc3c(c2)OCO3)cc1,inhibition,[1],0%
same,solubility,[2],soluble
same,inhibition,[3],10%
Cc1ccc(/C=C/C(=O)c2ccc3ccccc3c2)cc1,inhibition,[1],28%
same,solubility,[2],soluble
same,inhibition,[3],8%
O=C(/C=C/c1ccc2ccccc2c1)c1ccc(Cl)c(Cl)c1,inhibition,[1],18%
same,solubility,[2],soluble
same,inhibition,[3],9%
COc1cccc(/C=C/C(=O)c2ccc3ccccc3c2)c1,inhibition,[1],0%
same,solubility,[2],soluble
same,inhibition,[3],10%
O=C(/C=C/c1cccc2ccccc12)c1ccc2c(c1)OCO2,inhibition,[1],0%
same,solubility,[2],soluble
same,inhibition,[3],8%
O=C(/C=C/c1ccc2c(c1)OCO2)c1ccc2ccccc2c1,inhibition,[1],0%
same,solubility,[2],soluble
same,inhibition,[3],13%
COc1cccc(OC)c1/C=C/C(=O)c1ccc2c(c1)OCO2,inhibition,[1],0%
same,solubility,[2],soluble
same,inhibition,[3],4%
O=C(/C=C/c1ccc(F)cc1)c1ccc2ccccc2c1,inhibition,[1],14%
same,solubility,[2],soluble
same,inhibition,[3],13%
O=C(/C=C/c1cccc(Cl)c1)c1ccc2ccccc2c1,inhibition,[1],0%
same,solubility,[2],soluble
same,inhibition,[3],7%
O=C(/C=C/c1ccc(Cl)c(C(F)(F)F)c1)c1ccc2ccccc2c1,inhibition,[1],0%
same,solubility,[2],soluble
same,inhibition,[3],13%
COc1cc(/C=C/C(=O)c2ccc3c(c2)OCO3)cc(OC)c1OC,inhibition,[1],0%
same,solubility,[2],soluble
same,inhibition,[3],5%
O=C(/C=C/c1ccc(Cl)cc1)c1ccc2ccccc2c1,inhibition,[1],27%
same,solubility,[2],soluble
same,inhibition,[3],13%
COc1cc(OC)c(/C=C/C(=O)c2ccc3c(c2)OCO3)c(OC)c1,inhibition,[1],0%
same,solubility,[2],soluble
same,inhibition,[3],5%
